Measurements: ChEMBL document CHEMBL1156816, “Antiangiogenic effect of dual/selective alpha(5)beta(1)/alpha(v)beta(3) integrin antagonists designed on partially modified retro-inverso cyclotetrapeptide mimetics” (J Med Chem, 2010)
The source made the active and inactive calls. No cut-off for these calls is given here. Non-standard residues stand in square brackets, D forms with d. Residues, ends and D or L forms follow the SMILES beside them.

How the values were obtained:
HUVEC [1] = assay: Cytotoxicity against HUVEC assessed as increase in level of necrotic cells at 10 uM after 16 hrs by flow cytometry using Annexin V/propidium staining; assay type: cell-based; details: human
Outline: (§1)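 HUVEC exposed 16 h to 1 or 10 μM cyclopeptide; morphology examined. For flow cytometry, cells were detached and fixed 15 min in 1% paraformaldehyde, then PBS-washed. They were resuspended in 10 mM Hepes/NaOH pH 7.4, 140 mM NaCl, 5 mM CaCl₂ with Annexin-V-Fluos and propidium iodide, kept 15 min at room temperature in the dark, then analyzed for intact, apoptotic and necrotic cells.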

Integrin alpha-5/beta-1 = Integrin alpha-5/beta-1 (Homo sapiens, UniProt P05556+P08648); assay: Inhibition of alpha5beta1 integrin-mediated cell adhesion in human K562 cells on fibronectin coated plate after 30 mins; assay type: cell-based
Chain of Integrin alpha-5/beta-1 (P05556 21-798 limits assumed): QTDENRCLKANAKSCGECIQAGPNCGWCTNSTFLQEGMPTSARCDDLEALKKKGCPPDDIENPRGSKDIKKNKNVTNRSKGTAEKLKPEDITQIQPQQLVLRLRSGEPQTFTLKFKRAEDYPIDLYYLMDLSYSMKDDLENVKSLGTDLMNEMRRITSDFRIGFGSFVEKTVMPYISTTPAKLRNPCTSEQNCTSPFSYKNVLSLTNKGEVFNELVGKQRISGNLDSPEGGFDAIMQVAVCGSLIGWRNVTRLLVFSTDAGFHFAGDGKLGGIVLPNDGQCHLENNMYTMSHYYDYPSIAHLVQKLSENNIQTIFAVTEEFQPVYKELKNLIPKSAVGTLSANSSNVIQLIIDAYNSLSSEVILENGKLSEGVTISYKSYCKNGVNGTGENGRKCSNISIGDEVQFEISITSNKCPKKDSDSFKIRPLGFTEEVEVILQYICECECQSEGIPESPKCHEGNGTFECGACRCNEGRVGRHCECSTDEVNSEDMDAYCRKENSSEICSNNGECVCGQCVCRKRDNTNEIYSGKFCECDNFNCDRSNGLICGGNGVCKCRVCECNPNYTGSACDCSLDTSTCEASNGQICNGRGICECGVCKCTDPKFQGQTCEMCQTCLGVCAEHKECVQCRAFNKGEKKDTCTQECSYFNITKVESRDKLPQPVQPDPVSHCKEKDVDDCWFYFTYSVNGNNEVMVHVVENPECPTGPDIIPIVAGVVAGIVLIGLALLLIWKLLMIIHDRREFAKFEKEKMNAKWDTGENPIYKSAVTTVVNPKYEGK
Chain of Integrin alpha-5/beta-1 (P08648 42-894 limits assumed): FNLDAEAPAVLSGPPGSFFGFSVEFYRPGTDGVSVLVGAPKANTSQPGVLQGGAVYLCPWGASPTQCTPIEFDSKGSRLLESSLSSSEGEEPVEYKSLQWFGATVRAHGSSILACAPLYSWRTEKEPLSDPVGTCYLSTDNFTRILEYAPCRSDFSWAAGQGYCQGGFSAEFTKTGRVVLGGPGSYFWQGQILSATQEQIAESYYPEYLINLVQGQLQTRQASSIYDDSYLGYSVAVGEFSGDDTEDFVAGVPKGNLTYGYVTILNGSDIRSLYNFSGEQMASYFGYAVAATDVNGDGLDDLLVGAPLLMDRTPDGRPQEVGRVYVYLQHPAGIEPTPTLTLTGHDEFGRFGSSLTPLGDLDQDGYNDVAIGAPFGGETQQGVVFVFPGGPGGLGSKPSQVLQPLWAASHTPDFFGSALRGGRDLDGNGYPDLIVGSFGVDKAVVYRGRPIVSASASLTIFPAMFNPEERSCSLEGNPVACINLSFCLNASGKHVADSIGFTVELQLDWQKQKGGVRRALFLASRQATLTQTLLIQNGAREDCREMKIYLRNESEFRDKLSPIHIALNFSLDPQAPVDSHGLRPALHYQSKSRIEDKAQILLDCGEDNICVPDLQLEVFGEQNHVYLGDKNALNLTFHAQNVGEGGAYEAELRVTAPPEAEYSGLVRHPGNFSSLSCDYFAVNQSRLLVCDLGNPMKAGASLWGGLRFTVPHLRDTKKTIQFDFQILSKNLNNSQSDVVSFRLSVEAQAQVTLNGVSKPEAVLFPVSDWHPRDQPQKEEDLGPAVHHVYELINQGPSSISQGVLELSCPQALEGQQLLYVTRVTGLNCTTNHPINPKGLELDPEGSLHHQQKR
Chain of Integrin alpha-5/beta-1 (P08648 895-1049 limits assumed): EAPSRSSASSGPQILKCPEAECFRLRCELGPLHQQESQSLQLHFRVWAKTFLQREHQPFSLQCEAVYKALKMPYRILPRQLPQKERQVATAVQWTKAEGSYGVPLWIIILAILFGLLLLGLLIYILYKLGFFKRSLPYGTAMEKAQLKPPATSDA
Outline: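 Wells coated overnight at 4 °C with fibronectin or vitronectin (10 μg/mL). Cells were preincubated 30 min at room temperature with compound (≤1% DMSO), then plated at 50000/well and left 1 h at room temperature. After PBS wash, adherent cells were quantified by hexosaminidase substrate read at 405 nm against a calibration curve. Quadruplicate, ≥3 repeats; IC50 calculated.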

HUVEC [2] = assay: Cytotoxicity against HUVEC assessed as change in cell morphology at 1 uM after 16 hrs by flow cytometry using Annexin V/propidium staining; assay type: cell-based; details: human; outline: as §1
Integrin alpha-V/beta-3 [3] = molecular target: T1, Integrin alpha-V/beta-3 (Homo sapiens, UniProt P05106+P06756); assay: Inhibition of alphavbeta3 integrin-mediated cell adhesion in HUVEC on vitronectin coated plate after 30 mins
T1 sequence (P05106 27-788 limits assumed): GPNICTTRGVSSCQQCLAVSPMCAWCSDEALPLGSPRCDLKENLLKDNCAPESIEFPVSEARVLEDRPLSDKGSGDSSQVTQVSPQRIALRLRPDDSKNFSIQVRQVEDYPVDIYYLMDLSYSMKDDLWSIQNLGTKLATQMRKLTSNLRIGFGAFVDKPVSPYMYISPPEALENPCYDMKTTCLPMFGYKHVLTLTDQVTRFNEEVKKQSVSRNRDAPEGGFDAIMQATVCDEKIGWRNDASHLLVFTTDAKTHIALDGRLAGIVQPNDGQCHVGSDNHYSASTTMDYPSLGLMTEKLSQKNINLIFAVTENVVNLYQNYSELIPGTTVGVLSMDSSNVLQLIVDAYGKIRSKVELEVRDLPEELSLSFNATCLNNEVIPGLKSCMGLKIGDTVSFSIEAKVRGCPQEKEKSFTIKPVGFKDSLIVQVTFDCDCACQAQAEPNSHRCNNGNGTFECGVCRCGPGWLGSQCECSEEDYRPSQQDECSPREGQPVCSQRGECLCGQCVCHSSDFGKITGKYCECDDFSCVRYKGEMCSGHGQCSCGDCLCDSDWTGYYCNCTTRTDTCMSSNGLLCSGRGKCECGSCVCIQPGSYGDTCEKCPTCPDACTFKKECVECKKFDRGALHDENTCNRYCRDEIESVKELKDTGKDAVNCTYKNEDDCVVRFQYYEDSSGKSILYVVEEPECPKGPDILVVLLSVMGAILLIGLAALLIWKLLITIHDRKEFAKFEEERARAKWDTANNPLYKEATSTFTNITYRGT
T1 sequence (P06756 31-889 limits assumed): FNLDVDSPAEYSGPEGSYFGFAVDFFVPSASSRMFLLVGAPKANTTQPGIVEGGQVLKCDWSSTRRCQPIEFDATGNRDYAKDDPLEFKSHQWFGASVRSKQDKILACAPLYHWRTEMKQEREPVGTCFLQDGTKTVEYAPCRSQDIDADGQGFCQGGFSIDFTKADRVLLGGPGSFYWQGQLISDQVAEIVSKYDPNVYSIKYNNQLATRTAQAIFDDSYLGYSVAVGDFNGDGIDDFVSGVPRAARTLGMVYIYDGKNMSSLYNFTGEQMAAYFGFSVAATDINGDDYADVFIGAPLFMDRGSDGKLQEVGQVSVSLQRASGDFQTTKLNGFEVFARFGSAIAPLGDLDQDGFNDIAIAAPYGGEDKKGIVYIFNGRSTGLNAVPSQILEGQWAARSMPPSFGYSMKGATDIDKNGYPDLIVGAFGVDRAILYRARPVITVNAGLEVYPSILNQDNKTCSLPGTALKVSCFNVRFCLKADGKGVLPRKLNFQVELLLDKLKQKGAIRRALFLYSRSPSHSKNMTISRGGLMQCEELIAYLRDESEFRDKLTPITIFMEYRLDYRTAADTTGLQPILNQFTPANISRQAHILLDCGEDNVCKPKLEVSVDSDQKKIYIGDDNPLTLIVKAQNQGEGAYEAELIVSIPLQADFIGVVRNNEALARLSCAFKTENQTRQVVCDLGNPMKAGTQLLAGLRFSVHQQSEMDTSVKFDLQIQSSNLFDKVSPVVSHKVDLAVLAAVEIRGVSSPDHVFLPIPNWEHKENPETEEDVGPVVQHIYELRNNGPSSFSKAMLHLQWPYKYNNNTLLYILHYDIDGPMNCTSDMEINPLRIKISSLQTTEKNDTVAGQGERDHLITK
T1 sequence (P06756 891-1048 limits assumed): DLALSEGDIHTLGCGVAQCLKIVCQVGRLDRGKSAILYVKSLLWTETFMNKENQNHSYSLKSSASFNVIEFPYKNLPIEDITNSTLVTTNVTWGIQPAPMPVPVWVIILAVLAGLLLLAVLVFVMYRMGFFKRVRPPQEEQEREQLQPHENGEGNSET

Integrin alpha-V/beta-3 [4] = molecular target: T1, Integrin alpha-V/beta-3; assay: Inhibition of alphavbeta3 integrin-mediated cell adhesion in human SK-MEL-24 cells on fibronectin coated plate after 30 mins; assay type: cell-based
HUVEC [5] = assay: Cytotoxicity against HUVEC assessed as change in cell morphology at 10 uM after 16 hrs by flow cytometry using Annexin V/propidium staining; assay type: cell-based; details: human; outline: as §1
HUVEC [6] = assay: Cytotoxicity against HUVEC assessed as increase in level of necrotic cells at 1 uM after 16 hrs by flow cytometry using Annexin V/propidium staining; assay type: cell-based; details: human; outline: as §1
HUVEC [7] = assay: Antiangiogenic activity in HUVEC on Matrigel assessed as reduction of bFGF-induced tube branches measured per square mm at 10 uM after 16 hrs by microscopic analysis; assay type: functional
Outline: (§2)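 HUVEC (passages 2-7, cultured in EGM) seeded at 5000 cells/well on Matrigel-precoated wells with test compound, with or without bFGF 30 ng/mL. Vehicle up to 1% DMSO in medium. Incubated 16 h at 37 °C. Capillary-like tubes examined by microscopy with camera and counted as tubes per square millimeter. Quadruplicate, repeated three times; mean ± SEM; Newman-Keuls test after ANOVA.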

HUVEC [8] = assay: Antiangiogenic activity in HUVEC on Matrigel assessed as inhibition of bFGF-induced tube formation at 1 uM after 16 hrs; assay type: functional, cell-based; details: Homo sapiens; outline: as §2
HUVEC [9] = assay: Inhibition of bFGF-induced angiogenesis in HUVEC cells on Matrigel assessed as number of tube branches at 10 nM after 16 hrs by microscopic analysis; assay type: functional, cell-based; details: Homo sapiens; outline: as §2
HUVEC [10] = assay: Inhibition of bFGF-induced angiogenesis in HUVEC on Matrigel assessed as endothelial morphogenesis at 1 uM after 16 hrs by microscopic analysis; assay type: functional, cell-based; details: Homo sapiens; outline: as §2
HUVEC [11] = assay: Inhibition of bFGF-induced angiogenesis in HUVEC on Matrigel assessed as number of tube branches at 100 to 500 nM after 16 hrs by microscopic analysis; assay type: functional, cell-based; details: Homo sapiens; outline: as §2
[12] = in the assay text read “at 1 uM” for “at 10 uM”

Row | Structure (SMILES) | Activity (HUVEC [1]) | IC50 (Integrin alpha-5/beta-1) [µM] | Activity (HUVEC [2]) | IC50 (Integrin alpha-V/beta-3 [3]) [µM] | IC50 (Integrin alpha-V/beta-3 [4]) [µM] | Activity (HUVEC [5]) | Activity (HUVEC [6]) | Activity (HUVEC [7]; Homo sapiens) | Activity (HUVEC [7]; [12]) | Activity (HUVEC [8]) | Activity (HUVEC [9]) | Activity (HUVEC [10]) | Activity (HUVEC [11])
1 | NC(N)=NCCC[C@H]1NC(=O)CC(=O)N[C@H](CC(=O)O)C(=O)N[C@H](Cc2ccccc2)CNC1=O | Non-toxic | > 100 | Non-toxic | > 100 | > 100 | Non-toxic | Non-toxic | – | – | – | – | – | –
2 | N=C(N)NCCC[C@@H]1NC(=O)CC(=O)N[C@H](CC(=O)O)C(=O)N[C@H](Cc2ccccc2)CNC1=O | Non-toxic | 1.3 | Non-toxic | 0.92 | 2.1 | Non-toxic | Non-toxic | inactive | – | – | – | – | –
3 | N=C(N)NCCC[C@H]1NC(=O)CC(=O)N[C@H](CC(=O)O)C(=O)N[C@H](Cc2ccccc2)CNC1=O | – | – | – | – | – | – | – | inactive | – | – | – | – | –
4 | N=C(N)NCCC[C@@H]1NC(=O)CC(=O)N[C@H](CC(=O)O)C(=O)N[C@@H](Cc2ccccc2)CNC1=O | Non-toxic | > 100 | Non-toxic | > 100 | > 100 | Non-toxic | Non-toxic | inactive | – | – | – | – | –
5 | N=C(N)NCCC[C@@H]1NC(=O)CC(=O)N[C@@H](CC(=O)O)C(=O)N[C@@H](Cc2ccccc2)CNC1=O | Non-toxic | 0.52 | Non-toxic | 25.2 | 11 | Non-toxic | Non-toxic | – | 6.8 | Active | inactive | Active | inactive
6 | N=C(N)NCCC[C@@H]1NC(=O)CC(=O)N[C@@H](CC(=O)O)C(=O)N[C@H](Cc2ccccc2)CNC1=O | – | – | – | – | – | – | – | – | 5.1 | Active | inactive | Active | inactive
7 | NC(N)=NCCC[C@@H]1NC(=O)CC(=O)N[C@@H](CC(=O)O)C(=O)N[C@H](Cc2ccccc2)CNC1=O | Non-toxic | 0.024 | Non-toxic | 0.24 | 0.18 | Non-toxic | Non-toxic | – | – | – | – | – | –
8 | NC(N)=NCCC[C@H]1NC(=O)CC(=O)N[C@@H](CC(=O)O)C(=O)N[C@H](Cc2ccccc2)CNC1=O | Non-toxic | > 100 | Non-toxic | > 100 | > 100 | Non-toxic | Non-toxic | – | – | – | – | – | –
9 | N=C(N)NCCC[C@H]1NC(=O)CC(=O)N[C@H](CC(=O)O)C(=O)N[C@@H](Cc2ccccc2)CNC1=O | – | – | – | – | – | – | – | inactive | – | – | – | – | –
10 | CC(C)[C@@H]1NC(=O)[C@@H](Cc2ccccc2)NC(=O)[C@H](CC(=O)O)NC(=O)CNC(=O)[C@H](CCCN=C(N)N)NC1=O [CYCLORGDFV] | – | 34.7 | – | – | – | – | – | – | – | – | – | – | –
11 | N=C(N)NCCC[C@H]1NC(=O)CC(=O)N[C@@H](CC(=O)O)C(=O)N[C@@H](Cc2ccccc2)CNC1=O | Non-toxic | 4.7 | Non-toxic | 1.5 | 2.3 | Non-toxic | Non-toxic | inactive | – | – | – | – | –
12 | N=C(N)NCCC[C@H]1NC(=O)CC(=O)N[C@@H](CC(=O)O)C(=O)N[C@H](Cc2ccccc2)CNC1=O | – | – | – | – | – | – | – | inactive | – | – | – | – | –
13 | NC(N)=NCCC[C@H]1NC(=O)CC(=O)N[C@H](CC(=O)O)C(=O)N[C@@H](Cc2ccccc2)CNC1=O | Non-toxic | > 100 | Non-toxic | > 100 | > 100 | Non-toxic | Non-toxic | – | – | – | – | – | –
14 | CC(C)[C@@H]1NC(=O)[C@@H](Cc2ccccc2)NC(=O)[C@H](CC(=O)O)NC(=O)[C@H](C)NC(=O)[C@H](CCCN=C(N)N)NC1=O (cyclo(AD[dF]VR)) | – | > 100 | – | > 100 | > 100 | – | – | – | – | – | – | – | –
